Results taken from the RNAGym collection of RNA variant scans (doi:10.1126/science.aae0568).
This sample holds only a part of the variants without activity.

B1: tRNA (parent)
chain: GUUCCGUUGGCGUAAUGGUAACGCGUCUCCCUCCUAAGGAGAAGACUGCGGGUUCGAGUCCCGUACGGAACG

Variants of: B1
Assay: yeast fitness relative to wild type (ratio to wild type); higher = fitter; tRNA-Arg(CCU), competitive growth, 37 C, YPD
Procedure, shortened: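 Start and end populations of a pooled competition were compared by 100-nucleotide paired-end sequencing of gene amplicons. The Saccharomyces cerevisiae strains carried tRNA-Arg(CCU) gene variants at the native genomic locus, synthesised with a 3% per-site mutation rate at 69 sites, and competed in YPD at 37°C for 24 hours in six parallel replicates. Darwinian fitness relative to wild type was based on the change in genotype frequencies. Genotypes required ≥ 100 starting reads, and estimates < 0.5 were set to 0.5.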

Point of comparison: A15G A40U A45G, yeast fitness 0.585. Against it:
- A15G A43C G67U A70U — lower, ≤ 0.5
- A15C G52A A70U — lower, ≤ 0.5
- A15G A45U C49U C60G — lower, ≤ 0.5
- A15G C55U U59C A65C — lower, ≤ 0.5
- A15G C24G U26A G52A G68C — higher, 0.717
- A15G A36U C55A A57C — lower, 0.579
- A15G A65G — higher, 0.962
- A15G A65U — higher, 0.841
- A15C U32C — higher, 0.767
- A15C U32G — lower, 0.504
- A15G G41A A69U — higher, 0.615
- A15G C30U C33A G41C C46U G48C — lower, 0.551
- A15G A37U C55U — lower, 0.556
- A15G C33G G39C — lower, ≤ 0.5
- A15G A36U C61U A65U — lower, ≤ 0.5
- A15G G38C U64A G68A A69C — lower, ≤ 0.5
- A15C U28C A43U — lower, ≤ 0.5
- A15G C27A C46U — higher, 0.627
- A15C U47G — higher, 0.663
- A15G C27U A69U — higher, 0.808
- A15G C24G C29U C34G U35C C46G — higher, 0.618
- A15G G23C A45G G52A — higher, 0.65
- A15G C27A G44A C62U A65U — lower, ≤ 0.5
- A15G G23A G50A A57C A65U — higher, 0.6
- A15G A20U C22U G38C — lower, ≤ 0.5
- A15G A21C C24G A40U C49U — lower, ≤ 0.5
- A15G G18A A45C — lower, 0.57
- A15C G58A C61A — lower, ≤ 0.5
- A15G G41A C49A C66A — lower, 0.53
- A15G A37G C66U G67A — lower, ≤ 0.5
- A15G C31G U35C A57U — lower, ≤ 0.5
- A15G G48C G51A — lower, ≤ 0.5
- A15G C29A C61A C66G — lower, 0.535
- A15G G25A C27U C49U — higher, 0.714
- A15G G48A A65U — higher, 0.759
- A15G C24G A65C — lower, ≤ 0.5
- A15G C30G A37C A65U C66G — lower, ≤ 0.5
- A15G C30G A37C — lower, ≤ 0.5
- A15G C46G — higher, 0.897
- A15G G38C C66U — lower, ≤ 0.5
- A15G A37G G56C — lower, ≤ 0.5
- A15G C30G C62G — lower, ≤ 0.5
- A15G G44C — higher, 0.785
- A15G C29A A40G G48A — lower, ≤ 0.5
- A15G C46U A69C — higher, 0.835
- A15G C27U C62G — higher, 0.627
- A15G A37U C62A — lower, ≤ 0.5
- A15G C33U A65U — lower, 0.543
- A15G C30A U59C C62U G68U — lower, ≤ 0.5
- A15G A45U A57C A69C — lower, ≤ 0.5
- A15C U19A C24G C34G C46U U54C C61A A70U — lower, ≤ 0.5
- A15C U28C — higher, 0.737
- A15G C31G C66U — higher, 0.601
- A15G C24G — higher, 0.586
- A15G C24A — higher, 0.587
- A15G C24U — higher, 1.01
- A15G A20G C27U — higher, 0.732
- A15G G39C C62U G63C — lower, ≤ 0.5
- A15G C49A A69U — lower, 0.579
- A15G G25A C61U A70U — lower, ≤ 0.5
- A15G C24G A37G — lower, ≤ 0.5
- A15G A20G A40U — higher, 0.808
- A15G C24G C66G — lower, ≤ 0.5
- A15G C24U C29U C30G U35G C66U — lower, ≤ 0.5
- A15C U28G A45G G51C — lower, 0.554
- A15G G44C U59A — lower, ≤ 0.5
- A15G A36C G50C — lower, ≤ 0.5
- A15G C30G C31A — lower, ≤ 0.5
- A15G C22U A36U C60A — higher, 0.589
- A15G C30G C66U — lower, ≤ 0.5
- A15C U35C — lower, 0.578
- A15G G44A G50C A70G — lower, ≤ 0.5
- A15G G41C A45G — lower, ≤ 0.5
- A15G C62U A70U — higher, 0.73
- A15G A42G — higher, 0.929
- A15G G41C C49G C55U C61A — higher, 0.638
- A15C U26A C31G U32A — lower, ≤ 0.5
- A15G C22G G23C A43C G50C A70U — lower, ≤ 0.5
- A15G G18A G38C — lower, ≤ 0.5
- A15G G17A C29G C31U C46A — lower, ≤ 0.5
- A15G A20U A45U U64C — higher, 0.593
- A15G C61U A65U C66U — lower, ≤ 0.5
- A15G C30U G52A A70U — lower, 0.581
- A15G A43U G68C — lower, 0.581
- A15G A36G G41A G52A — lower, ≤ 0.5
- A15G A21U U26C — lower, 0.535
- A15G C62U — higher, 0.994
- A15G C62A — higher, 0.798
- A15G C61U G67A — lower, 0.549
- A15G C24G C29U C34G U35C C49U C62U — lower, ≤ 0.5
- A15C U16C C31G A69U — lower, ≤ 0.5
- A15C U16A C31G C34U A65U C66G — lower, ≤ 0.5
- A15G G48C A57U — lower, 0.511
- A15G A20G A40C C46U C49A A57U A65C C66G — lower, ≤ 0.5
- A15C U19C C46A U59A — lower, ≤ 0.5
- A15G C24G G48C — lower, ≤ 0.5
- A15G C27U C29U A37C C60U A69C — lower, ≤ 0.5
- A15G C33G G51A — higher, 0.665
- A15G A20G C49A C62U — lower, 0.567
- A15C U16C A65G — lower, ≤ 0.5
- A15G A21U A45G C62G — lower, 0.506
- A15C U28C C61G — lower, ≤ 0.5
- A15G G17A C46U — higher, 0.738
- A15G A36G U54A — lower, ≤ 0.5
- A15G C46G C55U — lower, ≤ 0.5
- A15G C34U A42U U47A A57G — lower, ≤ 0.5
- A15G G17C G23A G25A C66U — lower, ≤ 0.5
- A15G C55U G56A — lower, 0.58
- A15G A20C C24G G41C C46A C62G — lower, ≤ 0.5
- A15G G18A G58C A69U — lower, ≤ 0.5
- A15G C34U A42G C49A — lower, ≤ 0.5
- A15C U54C C66G — lower, ≤ 0.5
- A15G A36U C61U — lower, ≤ 0.5
- A15G G17A A65G — lower, ≤ 0.5
- A15G C46U C61G — lower, 0.581
- A15C G52A — higher, 0.712
- A15G A37C A69C — higher, 0.863
- A15G A45U G48A G56A — higher, 0.717
- A15G C27G — lower, 0.564
- A15G C27U — higher, 0.939
- A15G A20C U54A C62U — lower, ≤ 0.5
- A15C G56A A57C — lower, ≤ 0.5
- A15G G17C C33A C46A G52A — lower, ≤ 0.5
- A15G C46U A65U — higher, 0.735
- A15G C27A C31A A57C — lower, ≤ 0.5
- A15G C30U A70C — higher, 0.615
- A15G A20G C27U C33U A37U G38C C60U C62A G63U — higher, 0.684
- A15G A36C C46A C66U — lower, ≤ 0.5
- A15G G17A U26C C61U G67A — lower, ≤ 0.5
- A15C G58A G68A A70C — lower, ≤ 0.5
- A15G C46G C61G — lower, 0.567
- A15G C29G C34G C66G — lower, ≤ 0.5
- A15G C29G C31A A37G — lower, ≤ 0.5
- A15G G48A A70C — higher, 0.748
- A15G A37G A70C — higher, 0.664
- A15G C27U A65G — higher, 0.748
- A15G G39A C62G — lower, 0.568
- A15G A43U C46A — higher, 0.671
- A15C U28A G39A A65G — lower, ≤ 0.5
- A15G C24A U54G A65C — lower, ≤ 0.5
- A15C U16A A21G U26A C30U C61A — higher, 0.692
- A15G C30G G68A — lower, ≤ 0.5
- A15G C22U A70C — higher, 0.594
- A15C U26A A40C — higher, 0.63
- A15G G48A G58C — higher, 0.759
- A15G C22U A36U C62U — lower, ≤ 0.5
- A15C U26G U28C U32C A37G G41A C49G — lower, ≤ 0.5
- A15G G38C — higher, 0.669
- A15G G38A — higher, 0.866
- A15G C22A C29U U54C — lower, ≤ 0.5
- A15G A40U G48C C60G — lower, ≤ 0.5
- A15G C31U U35C — higher, 0.609
- A15G A20G C27A A40G A45C C55U — lower, ≤ 0.5
- A15G G50A A57G — lower, 0.584
- A15G A20U G48A — higher, 0.66
- A15C U35C A37U C66U — lower, ≤ 0.5
- A15C U26C G67U A69G — lower, ≤ 0.5
- A15G A20U C33A A36C A42U C55G C60A A69G — higher, 0.594
- A15G C29A G58A — lower, 0.57
- A15G A37U C61A — lower, ≤ 0.5
- A15G A36C C46A A65G — lower, ≤ 0.5
- A15G G48C C61A — lower, ≤ 0.5
- A15G G25C G67A A70G — lower, ≤ 0.5
- A15C U32C A36C A45C C60U — lower, ≤ 0.5
- A15G A36G A43G A57U — lower, ≤ 0.5
- A15G C55U — higher, 0.75
